From article PMC3525873 (British Journal of Pharmacology, 2012)
pIC50: −log10 of the molar value.

Columns and labels:
NFAT = test: GFP-NFAT translocation in RBL-2H3 cells; type: cell-based; conditions: 10 μM, thapsigargin 1 μM then 2 mM Ca2+ re-addition
Procedure, shortened: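 RBL-2H3 cells electroporated with GFP-NFAT (20 μg DNA, 300 V, 275 μF) 12–18 h beforehand, on coverslips. In nominally Ca2+-free buffer, stores depleted with 1 μM thapsigargin for 5 min, then 2 mM CaCl2 added. Test compound at 10 μM in all buffers. Basal taken before depletion. Cells fixed in paraformaldehyde with DAPI-stained nuclei. Nuclear/cytosolic GFP intensity ratio measured; ≥18 cells per condition.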

TRPC3 = biological target: T1, TRPC3 (Homo sapiens, UniProt Q13507); type: cell-based; conditions: TRPC3 ROCE vs RBL-2H3 SOCE
T1 sequence (Q13507 74-921 limits assumed): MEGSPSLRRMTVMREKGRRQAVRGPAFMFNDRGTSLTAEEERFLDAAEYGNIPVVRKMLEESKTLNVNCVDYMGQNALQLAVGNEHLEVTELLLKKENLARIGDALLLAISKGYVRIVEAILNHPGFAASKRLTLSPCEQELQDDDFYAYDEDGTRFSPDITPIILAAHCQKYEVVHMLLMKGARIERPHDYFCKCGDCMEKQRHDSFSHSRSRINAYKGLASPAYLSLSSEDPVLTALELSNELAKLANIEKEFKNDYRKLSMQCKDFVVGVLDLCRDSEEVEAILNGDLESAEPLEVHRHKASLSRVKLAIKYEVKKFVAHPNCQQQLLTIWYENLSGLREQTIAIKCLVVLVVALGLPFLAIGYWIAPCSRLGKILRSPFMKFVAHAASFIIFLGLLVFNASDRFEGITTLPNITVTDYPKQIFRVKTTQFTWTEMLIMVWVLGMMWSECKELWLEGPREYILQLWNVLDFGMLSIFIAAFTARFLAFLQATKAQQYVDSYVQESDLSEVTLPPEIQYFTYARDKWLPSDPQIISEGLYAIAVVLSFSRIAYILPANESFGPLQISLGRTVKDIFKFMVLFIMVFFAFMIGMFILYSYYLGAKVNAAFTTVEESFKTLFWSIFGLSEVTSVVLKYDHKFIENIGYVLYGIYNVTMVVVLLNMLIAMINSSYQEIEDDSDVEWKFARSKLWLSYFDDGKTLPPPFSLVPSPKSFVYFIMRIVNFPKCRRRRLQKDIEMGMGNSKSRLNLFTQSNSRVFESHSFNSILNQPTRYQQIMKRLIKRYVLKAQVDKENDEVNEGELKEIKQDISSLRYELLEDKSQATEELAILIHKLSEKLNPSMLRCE

TRPC6 = biological target: T2, TRPC6 (Mus musculus, UniProt Q61143); test: Fura-2 Ca2+ entry in HEK293 cells overexpressing GFP-TRPC6; type: cell-based, murine
T2 sequence (Q61143 1-930): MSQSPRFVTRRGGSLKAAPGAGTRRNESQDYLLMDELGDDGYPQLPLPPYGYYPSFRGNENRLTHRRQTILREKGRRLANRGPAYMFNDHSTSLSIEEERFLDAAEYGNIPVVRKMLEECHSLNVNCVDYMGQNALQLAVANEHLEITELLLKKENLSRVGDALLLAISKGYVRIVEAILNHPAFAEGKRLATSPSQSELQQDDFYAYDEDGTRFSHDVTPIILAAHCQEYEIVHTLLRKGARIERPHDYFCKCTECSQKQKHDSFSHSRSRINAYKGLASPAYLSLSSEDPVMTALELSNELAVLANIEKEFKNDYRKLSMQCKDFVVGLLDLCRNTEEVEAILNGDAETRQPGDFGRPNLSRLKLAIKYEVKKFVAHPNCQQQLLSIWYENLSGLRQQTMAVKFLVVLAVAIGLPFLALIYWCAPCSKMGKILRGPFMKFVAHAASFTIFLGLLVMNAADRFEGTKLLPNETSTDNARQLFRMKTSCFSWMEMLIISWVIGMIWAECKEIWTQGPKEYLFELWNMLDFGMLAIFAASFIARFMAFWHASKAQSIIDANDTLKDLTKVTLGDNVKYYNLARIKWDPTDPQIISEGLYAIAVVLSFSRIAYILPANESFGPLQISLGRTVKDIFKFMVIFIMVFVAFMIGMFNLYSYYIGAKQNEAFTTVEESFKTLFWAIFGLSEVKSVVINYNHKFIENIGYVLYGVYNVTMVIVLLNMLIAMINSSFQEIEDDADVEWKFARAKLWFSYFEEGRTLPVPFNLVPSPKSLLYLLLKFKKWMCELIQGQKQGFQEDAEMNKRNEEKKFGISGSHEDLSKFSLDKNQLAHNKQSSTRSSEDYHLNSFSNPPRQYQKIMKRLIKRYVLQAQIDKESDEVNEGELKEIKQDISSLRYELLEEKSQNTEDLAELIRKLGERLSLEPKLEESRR

[1] = biological target: CRAC currents in native RBL-2H3 cells (Rattus norvegicus, UniProt Q5M848); test: Patch-clamp of CRAC currents in native RBL-2H3 cells; type: cell-based
Procedure, shortened: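 Whole-cell recording of native RBL-2H3 cells at room temperature. Stores depleted passively by 20 mM EGTA in the Cs-methanesulphonate pipette solution (pH 7.2). Bath contained 20 mM CaCl2 (pH 7.4). Ramps from −90 to +90 mV over 1 s, holding +30 mV. Test compound at 3 μM, pre-incubated or applied acutely. Net current (minus basal) read at −85 mV 300 s after break-in; n ≥ 6 cells.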

RBL-2H3 cells = test: Degranulation assay; type: cell-based; conditions: ionomycin 0.4 μM
Procedure, shortened: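 RBL-2H3 cells grown to confluency, washed in RBL-2H3 buffer with 2 mM CaCl2, all incubations at 37°C. Test compound (3 or 10 μM) for 15 min, then ionomycin 0.4 μM final for 30 min. Stopped with 0.4 M glycine (pH 10.7), A405 read. Untreated and 2% triton-lysed cells served as basal/maximal references. n = 3 passages.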

CRAC currents in native RBL-2H3 cells, sequence (Q5M848 whole entry): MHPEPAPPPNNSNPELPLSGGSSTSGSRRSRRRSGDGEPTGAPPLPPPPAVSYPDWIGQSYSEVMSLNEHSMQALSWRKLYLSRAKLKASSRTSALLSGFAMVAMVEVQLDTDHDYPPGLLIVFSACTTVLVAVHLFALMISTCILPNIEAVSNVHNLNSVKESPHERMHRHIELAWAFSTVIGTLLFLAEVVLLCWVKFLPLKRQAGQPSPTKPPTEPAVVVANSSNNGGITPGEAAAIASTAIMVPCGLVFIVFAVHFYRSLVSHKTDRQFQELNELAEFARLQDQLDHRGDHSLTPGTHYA

Row | SMILES | Effect on NFAT translocation (NFAT) | Selectivity for TRPC3-ROCE as compared with the SOCE model, orders of magnitude (TRPC3) | Selectivity for TRPC3-ROCE as compared with the SOCE model (TRPC3; ratio of IC50 values) | pIC50 (TRPC6) | inhibition at 3 µM ([1]; RBL-2H3, read-out: Inhibition of CRAC currents) | Effect on ionomycin-initiated degranulation (RBL-2H3 cells; 3 μM) | Effect on ionomycin-initiated degranulation (RBL-2H3 cells; 10 μM) | Effect on CRAC Ca2+ entry-mediating conductance ([1]; 3 μM pre-incubation)
1 | Cc1ccc(S(=O)(=O)Nc2ccc(-n3nc(C(F)(F)F)cc3C(F)(F)F)cc2)cc1 [Pyr10, N-(4-(3,5-bis(trifluoromethyl)-1H-pyrazole-1-yl)phenyl)-4-methylbenzenesulfonamide] | failed to suppress NFAT activation significantly | 1.25 OM | 18 fold | < 5.00 | ~50% | – | – | –
2 | O=C(Nc1ccc(-n2nc(C(F)(F)F)cc2C(F)(F)F)cc1)c1ccncc1F [Pyr6, N-(4-(3,5-bis(trifluoromethyl)-1H-pyrazole-1-yl)phenyl)-3-fluoroisonicotinamide] | clearly inhibited NFAT translocation | – | – | < 5.00 | – | substantially reduced degranulation | suppressed responses down to basal levels | completely inhibiting CRAC currents
